Data reported in ChEMBL document CHEMBL3739352, “Anticonvulsant activity, crystal structures, and preliminary safety evaluation of N-trans-cinnamoyl derivatives of selected (un)modified aminoalkanols” (Eur J Med Chem, 2016).
Calls of active or inactive are those of the source. No cut-off for these calls is given here.

Legend:
Mus musculus [1] = test: Neurotoxicity in albino Carworth Farms No.1 mouse at 300 mg/kg, ip after 4 hrs by rotarod test; assay type: toxicity, organism-based; settings: in vivo
Outline: (§1)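 Mice (albino Carworth Farms No.1) were dosed i.p. at 30, 100 or 300 mg/kg in 0.5% methylcellulose. They were tested 0.5 and 4 h later on a 1-inch knurled rod rotating at 6 rpm. Neurotoxicity was scored if a mouse could not stay on the rod for at least 1 min in each of three trials. Results are given as animals toxic/animals tested, with deaths noted.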

Salmonella typhimurium [2] = test: Mutagenicity in Salmonella typhimurium TA100 assessed as number of revertants at 1000 ug/plate by Ames test (reference value: 77 +/-4); assay type: toxicity, organism-based; settings: salmonella enterica subsp. enterica serovar typhimurium
Outline: (§2)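 Salmonella TA100 preincubation Ames assay: overnight-type 12 h broth culture at 37 °C, compound in DMSO at final 4–1000 per plate, top agar with trace histidine, glucose minimal agar, 48 h at 37 °C. Revertant colonies per plate were counted, with a DMSO negative control and a sodium azide positive control. Three independent repetitions were run.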

Salmonella typhimurium [3] = test: Mutagenicity in Salmonella typhimurium TA98 assessed as mutagenic index at 100 ug/plate by Ames test; assay type: toxicity, organism-based; settings: salmonella enterica subsp. enterica serovar typhimurium
Salmonella typhimurium [4] = test: Mutagenicity in Salmonella typhimurium TA100 assessed as number of revertants at 4 ug/plate by Ames test (reference value: 77 +/-4); assay type: toxicity, organism-based; settings: salmonella enterica subsp. enterica serovar typhimurium; outline: as §2
Salmonella typhimurium [5] = test: Mutagenicity in Salmonella typhimurium TA100 assessed as mutagenic index at 100 ug/plate by Ames test; assay type: toxicity, organism-based; settings: salmonella enterica subsp. enterica serovar typhimurium
Outline: (§3)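 Ames preincubation test. Strain culture was grown 12 h at 37 °C in nutrient broth, then mixed with compound in DMSO (final 4, 20, 100, 500, 1000 per plate) and buffer in top agar with trace histidine. This was plated on glucose minimal agar for 48 h at 37 °C. Mutagenic index = revertants with compound / DMSO control revertants, from three independent repeats.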

Mus musculus [6] = test: Anticonvulsant activity in albino Carworth Farms No.1 mouse assessed as protection against maximal electroshock-induced seizures at 30 mg/kg, ip after 0.5 hrs; assay type: functional, organism-based
Outline: (§4)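 Mouse i.p. screen in Carworth Farms No.1 albino mice at 30, 100 or 300 mg/kg in 0.5% methylcellulose. Testing was at 0.5 and 4 h after injection, by maximal electroshock or by subcutaneous pentetrazol challenge. Scoring was number protected / number used.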

Salmonella typhimurium [7] = test: Mutagenicity in Salmonella typhimurium TA98 assessed as number of revertants at 4 ug/plate by Ames test (reference value: 23 +/- 3); assay type: toxicity, organism-based; settings: salmonella enterica subsp. enterica serovar typhimurium
Salmonella typhimurium [8] = test: Mutagenicity in Salmonella typhimurium TA98 assessed as mutagenic index at 1000 ug/plate by Ames test; assay type: toxicity, organism-based; settings: salmonella enterica subsp. enterica serovar typhimurium
Mus musculus [9] = test: Anticonvulsant activity in albino Carworth Farms No.1 mouse assessed as protection against subcutaneous dosed pentetrazol-induced seizures at 300 mg/kg, ip after 0.5 hrs; assay type: functional, organism-based; outline: as §4
Salmonella typhimurium [10] = test: Mutagenicity in Salmonella typhimurium TA1535 assessed as assessed as mutagenic index at 4 ug/plate by Ames test; assay type: toxicity, organism-based; settings: salmonella enterica subsp. enterica serovar typhimurium; outline: as §3
Mus musculus [11] = test: Anticonvulsant activity in albino Carworth Farms No.1 mouse assessed as protection against maximal electroshock-induced seizures at 30 mg/kg, ip after 4 hrs; assay type: functional, organism-based; outline: as §4
Salmonella typhimurium [12] = test: Mutagenicity in Salmonella typhimurium TA100 assessed as number of revertants at 500 ug/plate by Ames test (reference value: 77 +/-4); assay type: toxicity, organism-based; settings: salmonella enterica subsp. enterica serovar typhimurium; outline: as §2
Salmonella typhimurium [13] = test: Mutagenicity in Salmonella typhimurium TA98 assessed as mutagenic index at 20 ug/plate by Ames test; assay type: toxicity, organism-based; settings: salmonella enterica subsp. enterica serovar typhimurium
Mus musculus [14] = test: Anticonvulsant activity in albino Carworth Farms No.1 mouse assessed as protection against subcutaneous dosed pentetrazol-induced seizures at 100 mg/kg, ip after 0.5 hrs; assay type: functional, organism-based; outline: as §4
[15] = Lipophilicity of the compound using 85% methanol in water at 1 mg/ml by RT-TLC analysis; assay type: physicochemical; settings: buffer
Outline: (§5)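 Reversed-phase TLC with a methanol–water mobile phase at the stated methanol content (v/v). Compounds were spotted from 1 mg/mL methanol solutions after 1 h chamber saturation and located under UV light. Rf was measured and RM = log(1/Rf − 1) calculated.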

[16] = Lipophilicity of the compound at 1 mg/ml by RT-TLC analysis relative to 0% methanol; assay type: physicochemical; settings: methanol/water
Outline: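 Reversed-phase TLC used methanol–water mobile phases of 95–65% methanol. Compounds were applied from 1 mg/mL methanol solutions after 1 h chamber saturation, with UV detection. RM = log(1/Rf − 1) was calculated at each methanol level and extrapolated linearly (RM = RM0 + bC) to 0% methanol to give RM0.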

Mus musculus [17] = test: Neurotoxicity in albino Carworth Farms No.1 mouse at 30 mg/kg, ip after 0.5 hrs by rotarod test; assay type: toxicity, organism-based; settings: in vivo; outline: as §1
Salmonella typhimurium [18] = test: Mutagenicity in Salmonella typhimurium TA1535 assessed as number of revertants at 4 ug/plate by Ames test (reference value: 10 +/- 3); assay type: toxicity, organism-based; settings: salmonella enterica subsp. enterica serovar typhimurium
Salmonella typhimurium [19] = test: Mutagenicity in Salmonella typhimurium TA1535 assessed as number of revertants at 500 ug/plate by Ames test (reference value: 10 +/- 3); assay type: toxicity, organism-based; settings: salmonella enterica subsp. enterica serovar typhimurium
[20] = Lipophilicity of the compound using 75% methanol in water at 1 mg/ml by RT-TLC analysis; assay type: physicochemical; settings: buffer; outline: as §5
Salmonella typhimurium [21] = test: Mutagenicity in Salmonella typhimurium TA98 assessed as number of revertants at 1000 ug/plate by Ames test (reference value: 23 +/- 3); assay type: toxicity, organism-based; settings: salmonella enterica subsp. enterica serovar typhimurium
Mus musculus [22] = test: Anticonvulsant activity in albino Carworth Farms No.1 mouse assessed as protection against maximal electroshock-induced seizures at 100 mg/kg, ip after 0.5 hrs; assay type: functional, organism-based; outline: as §4
Salmonella typhimurium [23] = test: Mutagenicity in Salmonella typhimurium TA1535 assessed as number of revertants at 1000 ug/plate by Ames test (reference value: 10 +/- 3); assay type: toxicity, organism-based; settings: salmonella enterica subsp. enterica serovar typhimurium
Salmonella typhimurium [24] = test: Mutagenicity in Salmonella typhimurium TA1535 assessed as number of revertants at 20 ug/plate by Ames test (reference value: 10 +/- 3); assay type: toxicity, organism-based; settings: salmonella enterica subsp. enterica serovar typhimurium
[25] = Lipophilicity of the compound using 65% methanol in water at 1 mg/ml by RT-TLC analysis; assay type: physicochemical; settings: buffer; outline: as §5
Mus musculus [26] = test: Anticonvulsant activity in albino Carworth Farms No.1 mouse assessed as protection against subcutaneous dosed pentetrazol-induced seizures at 100 mg/kg, ip after 4 hrs; assay type: functional, organism-based; outline: as §4
Salmonella typhimurium [27] = test: Mutagenicity in Salmonella typhimurium TA100 assessed as number of revertants at 100 ug/plate by Ames test (reference value: 77 +/-4); assay type: toxicity, organism-based; settings: salmonella enterica subsp. enterica serovar typhimurium; outline: as §2
Salmonella typhimurium [28] = test: Mutagenicity in Salmonella typhimurium TA98 assessed as mutagenic index at 500 ug/plate by Ames test; assay type: toxicity, organism-based; settings: salmonella enterica subsp. enterica serovar typhimurium
Salmonella typhimurium [29] = test: Mutagenicity in Salmonella typhimurium TA100 assessed as mutagenic index at 4 ug/plate by Ames test; assay type: toxicity, organism-based; settings: salmonella enterica subsp. enterica serovar typhimurium; outline: as §3
Mus musculus [30] = test: Neurotoxicity in albino Carworth Farms No.1 mouse at 100 mg/kg, ip after 0.5 hrs by rotarod test; assay type: toxicity, organism-based; settings: in vivo; outline: as §1
Salmonella typhimurium [31] = test: Mutagenicity in Salmonella typhimurium TA100 assessed as number of revertants at 20 ug/plate by Ames test (reference value: 77 +/-4); assay type: toxicity, organism-based; settings: salmonella enterica subsp. enterica serovar typhimurium; outline: as §2
Salmonella typhimurium [32] = test: Mutagenicity in Salmonella typhimurium TA1535 assessed as mutagenic index at 1000 ug/plate by Ames test; assay type: toxicity, organism-based; settings: salmonella enterica subsp. enterica serovar typhimurium
Mus musculus [33] = test: Anticonvulsant activity in albino Carworth Farms No.1 mouse assessed as protection against maximal electroshock-induced seizures at 100 mg/kg, ip after 4 hrs; assay type: functional, organism-based; outline: as §4
Salmonella typhimurium [34] = test: Mutagenicity in Salmonella typhimurium TA98 assessed as number of revertants at 500 ug/plate by Ames test (reference value: 23 +/- 3); assay type: toxicity, organism-based; settings: salmonella enterica subsp. enterica serovar typhimurium

Compound	Activity (Mus musculus [1])	Activity (Salmonella typhimurium [2])	Activity_index (Salmonella typhimurium [3])	Activity (Salmonella typhimurium [4])	Activity_index (Salmonella typhimurium [5])	Activity (Mus musculus [6])	Activity (Salmonella typhimurium [7])	Activity_index (Salmonella typhimurium [8])	Activity (Mus musculus [9])	Activity_index (Salmonella typhimurium [10])	Activity (Mus musculus [11])	Activity (Salmonella typhimurium [12])	Activity_index (Salmonella typhimurium [13])	Activity (Mus musculus [14])	Rm [15]	Rm [16]	Activity (Mus musculus [17])	Activity (Salmonella typhimurium [18])	Activity (Salmonella typhimurium [19])	Rm [20]	further results
CCC(O)CNC(=O)/C=C/c1ccccc1 (racemic)	Non-toxic	72	0.9	60	0.8	inactive	19	1.1	Active	0.9	inactive	60	0.9	inactive	-0.25	1.937	Non-toxic	9	7	-0.18	Activity (Salmonella typhimurium [21]): 25; Activity (Mus musculus [22]): inactive; Activity (Salmonella typhimurium [23]): 6; Activity (Salmonella typhimurium [24]): 14; Rm [25]: 0.19; Activity (Mus musculus [26]): inactive; Activity (Salmonella typhimurium [27]): 62; Activity_index (Salmonella typhimurium [28]): 0.7; Activity_index (Salmonella typhimurium [29]): 0.8; Activity (Mus musculus [30]): Non-toxic; Activity (Salmonella typhimurium [31]): 64; Activity_index (Salmonella typhimurium [32]): 0.6; Activity (Mus musculus [33]): inactive; Activity (Salmonella typhimurium [34]): 17
CC(O)CNC(=O)/C=C/c1ccccc1 (racemic)	Non-toxic	73	0.9	68	0.9	inactive	26	1	Active	1.2	inactive	65	1	inactive	-0.33	1.512	Non-toxic	12	14	-0.27	Activity (Salmonella typhimurium [21]): 24; Activity (Mus musculus [22]): inactive; Activity (Salmonella typhimurium [23]): 14; Activity (Salmonella typhimurium [24]): 13; Rm [25]: 0.02; Activity (Mus musculus [26]): inactive; Activity (Salmonella typhimurium [27]): 67; Activity_index (Salmonella typhimurium [28]): 0.9; Activity_index (Salmonella typhimurium [29]): 0.9; Activity (Mus musculus [30]): Non-toxic; Activity (Salmonella typhimurium [31]): 70; Activity_index (Salmonella typhimurium [32]): 1.4; Activity (Mus musculus [33]): inactive; Activity (Salmonella typhimurium [34]): 21
